Results taken from publication PMC5651194 (Cellular signalling, 2017).

Columns and labels:
PDE11A = conditions: very weak hit; cited from earlier work
murine PDE4A1 = murine PDE4A1 (Mus musculus, UniProt O89084); test: Yeast-based HTS; assay type: cell-based; conditions: duplicate plates, OD600 after 48 h
How it was run: (§1)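 S. pombe gpa2Δ strains carrying the PKA-repressed fbp1-ura4+ reporter, with the PDE replacing endogenous Cgs2, grown in 5FOA medium. Compounds from 5 mg/mL stocks were pinned in. OD600 read after 48 h at 30°C. Run on duplicate plates; composite Z = replicate Z-score vector scaled by cosine correlation with the diagonal. Controls: 0.2% DMSO (negative), 5 mM cAMP (positive).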

rat PDE2A = rat PDE2A (Rattus norvegicus, UniProt Q01062); test: In vitro PDE assay; assay type: biochemical
How it was run: (§2)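 Recombinant PDE (human PDE1C, PDE3B, PDE5A1, PDE8A, PDE9A2, PDE10A1, PDE11A4; rat PDE2A) incubated with radiolabelled cyclic nucleotide substrate. Stopped in linear phase with 0.2 M ZnSO4, hydrolysis ≤~50%. 5′-nucleotide precipitated with 0.25 N Ba(OH)2 and spun down for 15 min. Supernatant radioactivity measured by scintillation counting.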

human PDE9A2 = human PDE9A2 (Homo sapiens, UniProt O76083); test: In vitro PDE assay; assay type: biochemical
How it was run: as §2

human PDE3B = human PDE3B (Homo sapiens, UniProt Q13370); test: In vitro PDE assay; assay type: biochemical
How it was run: as §2

human PDE8A = human PDE8A (Homo sapiens, UniProt O60658); test: In vitro PDE assay; assay type: biochemical
How it was run: as §2

[1] = test system: yeast strains that express human PDE4A1, PDE4B2, PDE4D3, PDE7A1 or PDE7B1; test: 5FOA growth assay, dose response; assay type: cell-based; conditions: dose response 0.05 μM to 50 μM
human PDE5A1 = human PDE5A1 (Homo sapiens, UniProt O76074); test: In vitro PDE assay; assay type: biochemical
How it was run: as §2

[2] = target: mutant PDE4B2^T407A catalytic domain (Homo sapiens, UniProt Q07343, T579A); test: In vitro enzyme assay, catalytic domain purified from E. coli; assay type: biochemical
PDE7B [3] = target: PDE7B (Homo sapiens, UniProt Q9NP56); test: In vitro PDE assay; assay type: biochemical
human PDE7A1 = human PDE7A1 (Homo sapiens, UniProt Q13946); test: Yeast-based HTS; assay type: cell-based; conditions: duplicate plates, OD600 after 48 h
How it was run: as §1

[4] = test system: TNFα production by LPS-stimulated macrophage (U937 cells); test: TNFα assay; assay type: cell-based; conditions: 20μM
human PDE7A = human PDE7A (Homo sapiens, UniProt Q13946); test: In vitro PDE assay; assay type: biochemical
How it was run: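 Human PDE7 enzymes (PDE7A recombinant) assayed with 10nM cAMP substrate. Stopped during linear phase with 0.2 M ZnSO4, conversion kept near 50%. Product 5′-AMP removed by 0.25 N Ba(OH)2 precipitation and 15 min centrifugation. Remaining supernatant radioactivity read in scintillation fluid.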

murine PDE4B3 = murine PDE4B3 (Mus musculus, UniProt Q8VBU5); test: Yeast-based HTS; assay type: cell-based; conditions: duplicate plates, OD600 after 48 h
How it was run: as §1

PDE8A = conditions: not a hit; cited from earlier work
rat PDE4A5 = rat PDE4A5 (Rattus norvegicus, UniProt P54748); test: Yeast-based HTS; assay type: cell-based; conditions: duplicate plates, OD600 after 48 h
How it was run: as §1

human PDE11A4 = human PDE11A4 (Homo sapiens, UniProt Q9HCR9); test: In vitro PDE assay; assay type: biochemical
How it was run: as §2

human PDE1C = human PDE1C (Homo sapiens, UniProt Q14123); test: In vitro PDE assay; assay type: biochemical
How it was run: as §2

Human PDE4A10 = Human PDE4A10 (Homo sapiens, UniProt P27815); test: In vitro PDE assay; assay type: biochemical
How it was run: (§3)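 Radiolabelled cAMP hydrolysis with cAMP substrate at 40nM. Reactions stopped in linear phase with 0.2 M ZnSO4, hydrolysis limited to ~50% conversion. 5′-AMP precipitated with 0.25 N Ba(OH)2 and pelleted by centrifugation for 15 min. Supernatant radioactivity counted by scintillation.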

[5] = test system: PDE4 and PDE7 relative to PDE2A and PDE11A; test: Selectivity from in vitro PDE assays; assay type: biochemical
human PDE10A1 = human PDE10A1 (Homo sapiens, UniProt Q9Y233); test: In vitro PDE assay; assay type: biochemical
How it was run: as §2

Human PDE4B2 = Human PDE4B2 (Homo sapiens, UniProt Q07343); test: In vitro PDE assay; assay type: biochemical
CLL cells = test: CLL apoptosis assay; assay type: cell-based, human; conditions: 20μM, 48 h, median and standard deviation of three assays
How it was run: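 PBMC from heparinized blood of CLL patients, isolated on Histopaque 1077 and washed. Plated at 1 million cells/well in RPMI 1640 with 10% FBS, 20 mM L-glutamine and penicillin/streptomycin. Exposed to 20μM test compound or vehicle for 48 h at 37°C, 5% CO2. Harvested, stained 10 min at 37°C with Hoechst 33342 (0.25 μg/mL final), then analysed by flow cytometry.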

[6] = test system: S. pombe strain that expresses Git2 adenylyl cyclase and human PDE4B2; test: Stationary phase viability of yeast; assay type: cell-based; conditions: 10μM BC54, three days in stationary phase
How it was run: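 S. pombe CHP1346 (git2+ cgs2-2) transformants expressing PDE4B2 or no PDE, plus CHP1207 (git2Δ cgs2-2) with PDE4B2. Grown to stationary phase for three days in EMM-leucine ± 10μM test compound. Diluted 100-fold in YES, then four 10-fold serial dilutions. Spotted onto YES, grown at 30°C and photographed.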

[7] = test system: IL-2 production by PMA-PHA stimulated Jurkat T cells; test: IL-2 assay; assay type: cell-based; conditions: 20μM
Human PDE4D2 = Human PDE4D2 (Homo sapiens, UniProt Q08499); test: In vitro PDE assay; assay type: biochemical
How it was run: as §3

PDE7A = conditions: cited from earlier work
PDE7B [8] = conditions: cited from earlier work

Human PDE4D2, sequence (Q08499 388-713): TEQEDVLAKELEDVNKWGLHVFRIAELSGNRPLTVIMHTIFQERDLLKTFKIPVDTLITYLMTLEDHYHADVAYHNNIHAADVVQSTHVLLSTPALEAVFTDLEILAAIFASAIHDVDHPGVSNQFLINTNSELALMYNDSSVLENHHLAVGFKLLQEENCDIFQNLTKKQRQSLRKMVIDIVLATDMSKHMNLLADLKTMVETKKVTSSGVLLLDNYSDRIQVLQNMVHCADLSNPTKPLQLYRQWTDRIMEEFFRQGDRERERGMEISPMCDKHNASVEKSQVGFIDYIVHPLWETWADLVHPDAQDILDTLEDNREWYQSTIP
human PDE3B, sequence (Q13370 whole entry): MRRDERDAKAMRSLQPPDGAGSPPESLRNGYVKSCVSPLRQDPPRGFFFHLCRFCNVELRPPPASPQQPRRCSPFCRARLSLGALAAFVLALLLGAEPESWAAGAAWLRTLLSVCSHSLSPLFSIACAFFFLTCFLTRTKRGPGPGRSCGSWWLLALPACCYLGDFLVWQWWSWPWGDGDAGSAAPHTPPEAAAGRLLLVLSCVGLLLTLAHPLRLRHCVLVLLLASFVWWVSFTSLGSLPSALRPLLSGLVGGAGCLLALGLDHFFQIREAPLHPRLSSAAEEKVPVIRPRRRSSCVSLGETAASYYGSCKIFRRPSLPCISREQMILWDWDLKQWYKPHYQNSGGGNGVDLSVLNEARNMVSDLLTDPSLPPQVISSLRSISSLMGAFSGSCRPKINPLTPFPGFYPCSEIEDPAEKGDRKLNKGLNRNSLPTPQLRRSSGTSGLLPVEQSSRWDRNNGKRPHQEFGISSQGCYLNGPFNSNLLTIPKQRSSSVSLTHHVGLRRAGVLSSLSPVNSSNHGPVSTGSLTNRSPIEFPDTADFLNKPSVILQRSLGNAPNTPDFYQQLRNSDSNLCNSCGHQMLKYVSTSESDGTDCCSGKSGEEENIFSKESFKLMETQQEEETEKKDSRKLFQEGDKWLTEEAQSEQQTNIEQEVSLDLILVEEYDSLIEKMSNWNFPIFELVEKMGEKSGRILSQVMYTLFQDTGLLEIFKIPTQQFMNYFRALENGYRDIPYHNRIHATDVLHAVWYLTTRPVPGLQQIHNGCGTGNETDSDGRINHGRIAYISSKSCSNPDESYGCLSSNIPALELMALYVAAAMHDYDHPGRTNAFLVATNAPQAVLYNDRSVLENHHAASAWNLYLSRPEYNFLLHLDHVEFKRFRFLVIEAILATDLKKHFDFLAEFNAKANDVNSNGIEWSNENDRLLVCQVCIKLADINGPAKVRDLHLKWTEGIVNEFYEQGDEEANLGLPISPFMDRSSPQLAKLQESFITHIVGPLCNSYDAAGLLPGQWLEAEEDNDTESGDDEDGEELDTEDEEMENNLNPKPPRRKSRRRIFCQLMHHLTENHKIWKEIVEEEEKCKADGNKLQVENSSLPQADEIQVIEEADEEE
rat PDE2A, sequence (Q01062 whole entry): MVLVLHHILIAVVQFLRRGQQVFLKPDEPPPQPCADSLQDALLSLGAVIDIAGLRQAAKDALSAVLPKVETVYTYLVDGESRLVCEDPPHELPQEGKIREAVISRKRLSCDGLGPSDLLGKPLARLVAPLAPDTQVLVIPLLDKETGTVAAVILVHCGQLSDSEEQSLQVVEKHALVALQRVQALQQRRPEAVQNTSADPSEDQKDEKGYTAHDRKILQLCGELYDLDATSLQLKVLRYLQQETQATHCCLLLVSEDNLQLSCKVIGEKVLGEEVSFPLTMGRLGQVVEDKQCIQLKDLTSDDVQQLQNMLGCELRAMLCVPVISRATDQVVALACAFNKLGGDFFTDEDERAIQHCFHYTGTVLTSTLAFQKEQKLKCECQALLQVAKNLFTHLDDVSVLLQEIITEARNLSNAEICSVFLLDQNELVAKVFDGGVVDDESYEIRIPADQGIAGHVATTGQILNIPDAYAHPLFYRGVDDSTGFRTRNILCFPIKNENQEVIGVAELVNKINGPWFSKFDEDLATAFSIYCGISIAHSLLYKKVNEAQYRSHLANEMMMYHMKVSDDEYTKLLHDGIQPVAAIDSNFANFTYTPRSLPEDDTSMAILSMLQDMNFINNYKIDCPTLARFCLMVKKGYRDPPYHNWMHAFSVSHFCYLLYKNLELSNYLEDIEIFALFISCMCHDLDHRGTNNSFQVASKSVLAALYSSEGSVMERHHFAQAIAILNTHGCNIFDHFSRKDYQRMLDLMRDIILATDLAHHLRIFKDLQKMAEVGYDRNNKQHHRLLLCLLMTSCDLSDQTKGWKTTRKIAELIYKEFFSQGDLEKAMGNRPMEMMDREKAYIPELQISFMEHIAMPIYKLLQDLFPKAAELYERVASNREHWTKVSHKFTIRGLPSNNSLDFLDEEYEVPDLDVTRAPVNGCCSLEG
human PDE11A4, sequence (Q9HCR9 whole entry): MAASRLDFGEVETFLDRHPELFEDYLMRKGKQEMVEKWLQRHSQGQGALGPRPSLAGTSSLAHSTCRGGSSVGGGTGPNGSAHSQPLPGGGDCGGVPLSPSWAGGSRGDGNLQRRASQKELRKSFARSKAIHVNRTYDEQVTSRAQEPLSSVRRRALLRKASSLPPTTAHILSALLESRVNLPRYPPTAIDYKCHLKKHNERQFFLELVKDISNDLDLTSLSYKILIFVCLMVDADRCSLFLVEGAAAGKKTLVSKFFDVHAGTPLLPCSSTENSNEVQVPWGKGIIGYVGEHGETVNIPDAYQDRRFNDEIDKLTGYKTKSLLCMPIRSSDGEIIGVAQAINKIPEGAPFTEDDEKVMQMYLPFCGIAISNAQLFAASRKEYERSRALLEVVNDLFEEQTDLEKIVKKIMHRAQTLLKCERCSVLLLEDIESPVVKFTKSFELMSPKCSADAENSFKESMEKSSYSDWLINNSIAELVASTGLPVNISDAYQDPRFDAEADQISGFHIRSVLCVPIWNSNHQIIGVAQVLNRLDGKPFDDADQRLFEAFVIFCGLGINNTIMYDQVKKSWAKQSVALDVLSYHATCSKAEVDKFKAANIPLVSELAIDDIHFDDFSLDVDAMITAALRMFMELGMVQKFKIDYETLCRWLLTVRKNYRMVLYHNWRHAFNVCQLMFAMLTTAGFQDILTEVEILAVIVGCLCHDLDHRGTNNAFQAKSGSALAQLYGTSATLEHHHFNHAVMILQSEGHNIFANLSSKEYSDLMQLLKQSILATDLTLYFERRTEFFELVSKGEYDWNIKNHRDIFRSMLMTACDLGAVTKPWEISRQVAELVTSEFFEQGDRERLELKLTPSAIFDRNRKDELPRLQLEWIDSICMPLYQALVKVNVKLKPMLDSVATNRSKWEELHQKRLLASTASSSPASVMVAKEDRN
murine PDE4A1, sequence (O89084 1-610 isoform O89084-2): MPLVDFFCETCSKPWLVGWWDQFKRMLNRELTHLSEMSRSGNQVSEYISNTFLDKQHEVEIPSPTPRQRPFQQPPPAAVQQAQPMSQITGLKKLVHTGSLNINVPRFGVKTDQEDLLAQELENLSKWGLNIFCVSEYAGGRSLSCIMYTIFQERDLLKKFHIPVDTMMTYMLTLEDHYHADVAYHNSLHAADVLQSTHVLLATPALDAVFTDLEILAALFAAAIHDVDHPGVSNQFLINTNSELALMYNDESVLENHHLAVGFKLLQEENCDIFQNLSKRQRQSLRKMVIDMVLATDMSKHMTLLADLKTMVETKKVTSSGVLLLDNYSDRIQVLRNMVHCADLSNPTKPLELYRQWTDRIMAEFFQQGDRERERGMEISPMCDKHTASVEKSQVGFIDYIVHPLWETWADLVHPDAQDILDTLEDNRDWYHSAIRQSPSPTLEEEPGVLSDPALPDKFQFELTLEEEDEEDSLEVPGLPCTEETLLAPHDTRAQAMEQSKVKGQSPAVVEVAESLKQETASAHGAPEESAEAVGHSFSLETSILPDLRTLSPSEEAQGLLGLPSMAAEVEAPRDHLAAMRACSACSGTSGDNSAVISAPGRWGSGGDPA
murine PDE4B3, sequence (Q8VBU5 1-721): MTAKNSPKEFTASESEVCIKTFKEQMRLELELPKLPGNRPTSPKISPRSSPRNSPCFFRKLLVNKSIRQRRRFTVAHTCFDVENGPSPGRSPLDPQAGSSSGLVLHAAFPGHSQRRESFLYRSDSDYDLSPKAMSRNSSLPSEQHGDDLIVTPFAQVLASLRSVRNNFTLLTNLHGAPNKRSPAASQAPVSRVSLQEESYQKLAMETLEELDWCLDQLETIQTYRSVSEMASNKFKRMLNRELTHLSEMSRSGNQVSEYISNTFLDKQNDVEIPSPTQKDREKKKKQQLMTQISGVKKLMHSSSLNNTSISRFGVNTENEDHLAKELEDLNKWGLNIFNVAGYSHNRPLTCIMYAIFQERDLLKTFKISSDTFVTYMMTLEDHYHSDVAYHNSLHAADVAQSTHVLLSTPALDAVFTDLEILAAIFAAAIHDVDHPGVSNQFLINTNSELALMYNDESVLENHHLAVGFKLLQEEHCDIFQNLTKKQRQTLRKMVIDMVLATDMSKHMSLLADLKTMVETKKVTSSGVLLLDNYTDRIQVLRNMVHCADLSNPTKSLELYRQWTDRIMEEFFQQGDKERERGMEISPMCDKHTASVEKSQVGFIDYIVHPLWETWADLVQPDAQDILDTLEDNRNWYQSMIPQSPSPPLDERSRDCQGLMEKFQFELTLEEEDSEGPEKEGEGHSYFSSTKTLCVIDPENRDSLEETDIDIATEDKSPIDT
mutant PDE4B2^T407A catalytic domain, sequence (Q07343 324-659 T579A): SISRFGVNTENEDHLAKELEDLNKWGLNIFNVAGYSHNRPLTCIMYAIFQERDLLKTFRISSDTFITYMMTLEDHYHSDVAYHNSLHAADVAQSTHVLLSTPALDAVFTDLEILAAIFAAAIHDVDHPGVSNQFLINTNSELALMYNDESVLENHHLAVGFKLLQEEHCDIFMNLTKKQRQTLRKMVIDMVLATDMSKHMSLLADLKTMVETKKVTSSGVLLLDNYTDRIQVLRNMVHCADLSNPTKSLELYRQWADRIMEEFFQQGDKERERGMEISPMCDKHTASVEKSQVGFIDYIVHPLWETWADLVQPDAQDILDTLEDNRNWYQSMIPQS
Human PDE4B2, sequence (Q07343 324-659): as the sequence (Q07343 324-659 T579A) above, with A256T counted along it

## CCOC(=O)c1cc2c(=O)n3ccccc3nc2n(C2CCCCC2)/c1=N\C(C)=O [BC54, ethyl (2Z)-2-(acetylimino)-1-cyclohexyl-5-oxo-1,5-dihydro-2H-dipyrido[1,2-a:2′,3′-d] pyrimidine-3-carboxylate]
PDE11A
  Composite Z score: 7.74
Murine PDE4A1
  Composite Z score: > 40
Rat PDE2A
  IC50: ~3 µM
Human PDE9A2
  IC50: > 10 µM
Human PDE3B
  IC50: > 10 µM
Human PDE8A
  IC50: > 10 µM
[1]
  potency in 5FOA growth assay: significant potency at sub-micromolar concentrations
Human PDE5A1
  IC50: > 10 µM
[2]
  IC50: 124 ± 8.8 nM
PDE7B [3]
  IC50: 140 nM
Human PDE7A1
  Composite Z score: > 40
[4]
  TNFα production: significantly reduces
Human PDE7A
  IC50: 140 nM
Murine PDE4B3
  Composite Z score: > 40
PDE8A
  Composite Z score: −2.35
Rat PDE4A5
  Composite Z score: > 40
Human PDE11A4
  IC50: ~3 µM
Human PDE1C
  IC50: > 10 µM
Human PDE4A10
  IC50: 50 to 110 nM
[5]
  selectivity for PDE4 and PDE7 relative to PDE2A and PDE11A: greater than 20 fold
Human PDE10A1
  IC50: > 10 µM
Human PDE4B2
  IC50: 50 to 110 nM
CLL cells; Patient 1
  CLL apoptosis: 87.3±0.76
CLL cells; Patient 2
  CLL apoptosis: 58.8±3.12
CLL cells; Patient 3
  CLL apoptosis: 39.8±1.79
[6]
  reduction of stationary phase viability: approximately ten-fold
[7]
  IL-2 production: significantly reduces
Human PDE4D2
  IC50: 50 to 110 nM

## Cc1ccc([N+](=O)[O-])cc1S(=O)(=O)N(C)C [BRL50481, 3-(N,N-dimethylsulfonamido)-4-methyl-nitrobenzene]
PDE7A
  IC50: 150 nM
PDE7B [8]
  IC50: 12.1 µM
CLL cells; Patient 1
  CLL apoptosis: 52.5±0.78
CLL cells; Patient 2
  CLL apoptosis: 26.3±1.02
CLL cells; Patient 3
  CLL apoptosis: 5.1±0.72

## COc1ccc(C2CNC(=O)C2)cc1OC1CCCC1 (stereo not drawn) [rolipram]
CLL cells; Patient 1
  CLL apoptosis: 76.7±0.76
CLL cells; Patient 2
  CLL apoptosis: 35.6±0.7
CLL cells; Patient 3
  CLL apoptosis: 20.3±2.18
